For series [1], the system named is normal T-lymphocytes (peripheral blood mononuclear cells: PBMC). The following applies: PBMC vs Jurkat; ref [34]; cited from earlier work.
Series [2] has as its system Jurkat control (CN) cells. The settings on record: 25 μM; ref [33]; cited from earlier work.
For series [3], the system named is Jurkat-shBak cells (Bax/Bak-deficient Jurkat cells). The following applies: 25 μM; ref [33]; cited from earlier work.
For series [4] the following is noted: ref [34], cited from earlier work.
Series [5] in a line: Stability in solution by 31P{1H} NMR. It counts as physicochemical. The following applies: for half-life in d6-DMSO:D2O mixture: d6-DMSO:D2O (1:1 / 50:50).
A further series is described as follows: Solubility. It counts as physicochemical.
Another series relates to plasmid (pBR322) DNA. As to the kind of experiment: Electrophoresis mobility shift assay with plasmid DNA. It counts as binding. The following applies: metal/DNA ratios 0.25, 0.5, 1.0; 37 °C, 20 h. The method in brief:
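pBR322 plasmid DNA (20 μg/mL) in 5 mM Tris/HCl, 50 mM NaClO4, pH 7.39 was incubated with test compound at compound:DNA molar ratios of […] for 20 h at 37 °C in the dark. Free DNA and cisplatin-DNA adduct served as controls. Samples were run on 1% agarose in TAE for 1.5 h at 80 V, then stained 30 min with GelRed.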

In brackets after ≈: the same amount, converted by molar mass. Several values for one entry are separate records, joined by “and”; a condition that tells them apart may be missing. Identical values can stand only once.

On to `N.N.[Cl][Pt][Cl]` [Cisplatin, cisplatin], for which the “times less toxic to PBMC than to Jurkat cell lines” value in series [1] is 70 times. In addition, the “death of Jurkat control (CN) cells” value in series [2] is listed as “around 60%”. In series [3], the “death of Jurkat-shBak cells” value was “less than 8%”.

As to `O=C(N=P12CN3CN(CN(C3)C1)C2)c1ccccn1` [TPA=N-C(O)-2-NC5H4], the “time to 50% decomposition in D2O” value in series [4] (D2O) is on record as 12 h. Further, the “half-life in d6-DMSO:D2O (1:1)” value in series [4] (d6-DMSO:D2O (1:1)) was 48 h.

Consider `O=C(N=P12CN3CN(CN(C3)C1)C2)c1ccccc1Br` [compound 1, TPA=N-C(O)-2BrC6H4], for which the “half-life in D2O” value in series [5] (D2O) is 48 h. Besides, the “stability in DMSO solution” value in series [5] (DMSO) is on record as “over two weeks”. In series [5], the “half-life in d6-DMSO:D2O mixture” value turned out to be 336 h. In “Solubility”, the “Solubility (H2O)” value amounted to 28 mM (≈ 9940 µg/mL) and the “solubility in H2O” value turned out to be 10000 µg/mL (≈ 28.2 mM). Besides, in the series on plasmid (pBR322) DNA, the “change in electrophoretic mobility of pBR322 forms (CCC Form I, OC Form II)” value is “does not cause any shift for either form”.

Turning to “[Pd{C6H4(C(O)N=TPA-kC,N)-2}{C12H6N2(C6H4SO3Na)2}] [compound 5]”, the “stability under biological testing conditions” value in series [5] (24 h) is “stable”. The “stable in d6-DMSO solution over” value in series [5] (d6-DMSO) is “over 2 days”. The “half-life in d6-DMSO:D2O mixture” value in series [5] was “above 4 days”. For the same compound, in the series “Solubility”, the “Solubility (H2O)” value is 1.0 mM and 0.90 mg/mL.

Source of the values: paper PMC3466594 (Organometallics, 2012).
